Measurements: the M2OR odorant receptor database

Molecular target: T1, OR2M3 (Homo sapiens) (UniProt Q8NG83)
T1 sequence (whole entry): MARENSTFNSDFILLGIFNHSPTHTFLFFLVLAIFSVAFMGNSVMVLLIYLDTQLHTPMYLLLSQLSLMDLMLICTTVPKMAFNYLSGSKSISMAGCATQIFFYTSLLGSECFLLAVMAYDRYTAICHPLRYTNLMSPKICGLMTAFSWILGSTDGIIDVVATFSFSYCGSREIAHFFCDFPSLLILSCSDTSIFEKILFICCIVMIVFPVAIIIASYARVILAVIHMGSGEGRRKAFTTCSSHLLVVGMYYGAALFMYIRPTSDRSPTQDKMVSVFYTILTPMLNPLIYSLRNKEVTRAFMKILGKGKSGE
Details: stereoisomer not certain
Method in brief: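 Values were gathered from published papers (main text and supplementary material), with extra details requested from the original authors when needed, and checked for typos and inconsistencies. Each receptor–molecule pair is called responsive (active) if the original authors judged the measured signal statistically different from baseline, and non-responsive (inactive) otherwise. Assay methods varied by source, often transient mammalian cell-line luciferase assays. Recorded details include cell line, G-protein, co-transfected protein and tags.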

Odorant receptor agonist call, active:
CC(S)C(C)CO (configuration not stated)

Odorant receptor agonist call, inactive:
CCOC(=O)C1CCCCC1
CC(=O)c1ccccc1N
COC1=C(C)OC(C)C1=O (configuration not stated)
CC(=O)OCCC(C)C
CCC=CCC=O
COc1cccc(OC)c1O
CCCCC=CC=CC=O
CC(C)CO
CC(=O)OCC=Cc1ccccc1
SCCc1ccccc1
CCO
CC(=O)OCCc1ccccc1
O=C(O)CCc1ccccc1
CC(C)CCO
CC(C)(S)CCOC=O
O=C(O)C=Cc1ccc(O)cc1
COc1nccnc1CC(C)C
CCCCC1CCC(=O)O1 (configuration not stated)
CSCCCO
CCCCCCCCCO
CCCC(=O)OC
CCCC(=O)C(C)CC (configuration not stated)
CC(=O)c1cnccn1
CCC(C)COC(C)=O (configuration not stated)
CCC=CCCC=O
C=Cc1ccc(O)c(OC)c1
CCCC=CC=O
CCCc1ccc(O)c(OC)c1
CCCCC(CC)CCC(=O)O (configuration not stated)
C=CC(=C)CCC=C(C)C
CC=CC(=O)C(C)CC (configuration not stated)
OCCc1ccccc1
Cc1cccc(C)c1O
CC(C)CC=O
CCC(S)C(C)=O (configuration not stated)
C=Cc1ccc(O)cc1
